The sample as a whole holds a higher share of hits than the screen did.
E coli WT inh = growth inhibitors of wild type E. coli, primary screen, strain BW25113 wild type, absorbance readout; AID 552, 2006; E. coli BW25113 growth inhibition, OD600; inhibition, % at 10 µM; hit rate 0.05% among 20,000; in the data active = inhibition above about 40%;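 also: bacteria exposed to compound for 20 hours at 37 °C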
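System: bacterial strain in a whole-cell growth screen; medium: LB broth with 50 µg/mL kanamycin; detection: absorbance at 615 nm; schedule: 20 h exposure, 37 °C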
Starred values were filed as active, the others as inactive.

SMILES | E coli WT inh
CCc1nn2c(=O)cc(CSc3nc4sc5c(c4c(=O)n3C)CCCC5)nc2s1 | 8
COc1ccccc1-c1nnc(SCC(=O)NCc2c(C)c(Cl)cc(C(C)C)c2O)o1 | 1
CNC(=O)c1cc2cc(Cl)cc(OC)c2oc1=O | -24
Cc1nn2c(-c3cccc(NC(=O)CSc4nc5ccccc5o4)c3)nnc2c2ccccc12 | 5
CCOC(=O)c1ccc(NC2OC(=O)c3ccccc32)cc1 (centres undefined) | 12
O=C(c1ccco1)N1CCN(C(=O)c2cc(-c3ccccn3)nc3ccc(Cl)cc23)CC1 | 2
CCOC(=O)C1CCCN(S(=O)(=O)c2cccc3cccnc23)C1 (centres undefined) | -15
CCCCOC(=O)n1c(SCC(=O)N(CC)CC)nc2ccccc21 | -3
O=C1CN(c2nc3ccccc3n3cnnc23)CC(=O)N1CCc1ccccc1 | -5
Cc1cn([C@H]2C[C@H](N=[N+]=[N-])[C@@H](CO)O2)c(=O)[nH]c1=O | 72*
COc1cccc(-n2c(C)c(C(C)=O)c(C(C)=O)c2C)c1 | 6
CCOC(=O)C1CCCCN1Cc1ccccc1C(F)(F)F (centres undefined) | -2
COC(=O)CSc1nc2sc3c(c2c(=O)n1C1CCCCC1)CCN(C)C3 | 5
CCc1c(C(=O)Nc2ccncc2)csc1C | 2
CCOC(=O)COc1ccc(S(=O)(=O)NCCC2=CCCCC2)cc1 | -19
Cc1cccc(N2CCN(C(=O)Cn3nc(Cc4ccncc4)c4ccccc4c3=O)CC2)c1C | 1
CCn1cc(C(=O)O)c(=O)c2cc(F)c(N3CCNCC3)cc21 | 76*
CCN1CCN(C(=O)c2cn(CC)c3ccc(S(=O)(=O)N(C)C)cc3c2=O)CC1 | 5
CCOc1ccc(NC(=O)CN2C(=O)C3CCCN3C2=O)cc1 (centres undefined) | 1
CCOC(=O)N1CCN(C(=O)c2cn(CC)c3cc(N4CCN(C)CC4)c(F)cc3c2=O)CC1 | 71*
COc1ccccc1Nc1nc(N)nc(CN2CCc3ccccc3C2)n1 | -17
O=C(NCc1ccco1)C1(S(=O)(=O)c2ccc(Cl)cc2)CC1 | -3
CC1=C(C#N)C(C(F)(F)F)(C(F)(F)F)N=C(c2ccco2)N1 | -16
CCOC(=O)C1=C(C)NC(SCC(=O)Nc2cc(C)on2)=C(C#N)C1c1cccs1 (centres undefined) | -21
COc1ccc(C(=O)n2ccc(C)n2)cc1Br | -14
SMILES | E coli WT inh
CS(=O)(=O)N(CC(=O)Nc1cccnc1)c1ccc2c(c1)OCO2 | -23
COC(=O)c1ccc(COc2ncnc3c(Cl)cc(Cl)cc23)o1 | 5
CCCC(=O)Nc1cc(Cl)ccc1N1CCN(C(=O)CC)CC1 | -28
CCOC(=O)N1CCN(c2cc3nccnc3cc2F)CC1 | -7
CS(=O)(=O)N(CCc1ccccc1)CC(=O)NCC1CCCO1 (centres undefined) | -19
O=C(CCn1nc(-c2ccccc2)c2ccccc2c1=O)NCC1CCCO1 (centres undefined) | -19
CCC1Cc2c(nc3c4c(nc(N5CCOCC5)c(C#N)c24)NC(C)=N3)O1 (centres undefined) | -4
COc1cc2nc(N3CCNCC3)nc(N)c2cc1OC | -16
COc1ccccc1C1c2c(oc3ccc(Cl)cc3c2=O)C(=O)N1c1cc(C)on1 (centres undefined) | 7
O=S(=O)(Nc1cccnc1)c1ccc(Cl)c(C(F)(F)F)c1 | -1
O=C(/C=N/O)NCc1ccncc1 | -2
Cc1onc(-c2ccccc2Cl)c1C(=O)NCCn1c(C)cc2ccccc21 | -2
NC(=O)C1CCCN(S(=O)(=O)c2ccc(Br)cc2)C1 (centres undefined) | -8
O=S(=O)(NC1CCCCC1)c1ccc(Cl)s1 | -2
CCC(NC(=O)NCc1cccnc1)(C(F)(F)F)C(F)(F)F | 1
C=C(C)CSc1nnc([C@@H](NC(=O)OC(C)(C)C)C(C)CC)o1 (some centres undefined) | -10
O=C1CN(Cc2ccccc2)C(=NCc2ccco2)S1 | -4
Cc1ccc(S(=O)(=O)Nc2ccc3nc(-c4cccn4C)[nH]c3c2)cc1 | -1
COc1ccc(S(=O)(=O)N(C)CC(=O)NCc2cccnc2)cc1C | -21
C=CCSc1nnc(-c2ccccc2NC(=O)CC)c(=O)[nH]1 | 8
CCN(CC)S(=O)(=O)c1cc(Br)c(C)cc1OC | -10
CC(C)C(=O)Nc1cccc(NC(=O)CCN2C(=O)c3ccccc3S2(=O)=O)c1 | -7
O=C(CCC1CCCCC1)N1CCN(Cc2ccc3c(c2)OCO3)CC1 | -5
COc1ccccc1-n1nnnc1SCc1cc2c(cc1Br)OCO2 | -9
Cc1ccc2oc(C(=O)Nc3c(C)n(C)n(-c4ccccc4)c3=O)c(C)c2c1 | -5
SMILES | E coli WT inh
COc1ccc2c(c1)C(C)=CC(C)(C)N2C(=O)CSc1nnc(-c2ccc(C)cc2)o1 | 0
CCOc1cc(NC(=O)c2ccco2)c(OCC)cc1NC(=O)CCc1ccc(OC)cc1 | 5
CCn1cc(C(=O)OCc2ccc(F)cc2)c(=O)c2ccc(C)nc21 | -8
O=C(c1ccco1)c1nnn(Cc2ccccc2)c1-c1ccccc1 | 7
CCOC(=O)N1CCN(c2cc3[nH]c(=S)[nH]c3cc2F)CC1 | 10
CCn1ncc(C2=NOC(C(=O)NCc3ccc(Cl)cc3)C2)c1C (centres undefined) | 0
Cc1oc2nc(SCC(=O)NC3CCCCC3)nc(N)c2c1C | 4
CC1c2nc3ccccc3n2C(CC(=O)NCc2ccccn2)C(=O)N1Cc1ccccc1 (centres undefined) | -3
CCOC(=O)C1CCN(C(=O)Nc2ccc(Cl)cc2Cl)CC1 | -8
CN1CCN(C(=O)C2CC(c3c(F)cccc3Cl)=NO2)CC1 (centres undefined) | -21
Oc1ccc(C(=S)N2CCCCC2)cc1Cl | 1
C=CCSc1nc(N)c(C(=O)Nc2ccccc2C)cc1C(N)=O | -2
CC1CCc2cc(F)cc3c(=O)c(C(=O)O)cn1c23 (centres undefined) | 44*
CSc1nsc(SCC(=O)N2CCN(c3ccccc3)CC2)n1 | -16
Cc1cc(-c2ccccc2)n(-c2ccc(C(=O)N3CCN(c4ncccn4)CC3)cc2)n1 | -1
OCc1nn2c(c1Br)NC(c1ccccc1)CC2C(F)(F)F (centres undefined) | -21
O=C(NCc1ccco1)c1cccc(-c2nnc(-c3ccccc3)o2)c1 | -1
COc1ccc2cc(C#N)c(N3CCN(Cc4nnnn4CCC(C)C)CC3)nc2c1 | 0
CCOC(=O)c1ccccc1NC(=O)c1ccc(Cl)c(S(=O)(=O)N2CCOCC2)c1 | -15
CN(C)c1ccc(C(=S)NCc2ccco2)cc1 | -20

Assay outcomes: PubChem BioAssay, SRMLSC
